For 8 molecules, GI50 and IC50 results are on record in ChEMBL document CHEMBL1811802, “Synthesis and significant cytostatic activity of 7-hetaryl-7-deazaadenosines” (J Med Chem, 2011).

Molecules are shown by their SMILES. Some results are limits rather than exact numbers.

For one assay, the system named is PC-3. In words: Cytostatic activity against human PC3 cells after 5 days by SRB assay. It counts as functional. To be noted: PC-3, 120 h. The method in brief: (§1)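 Cells seeded per line density, overnight at 37 °C; day-zero plate TCA-fixed. 5-fold serial dilutions added, 5-day incubation; TCA fixation, 0.057% SRB in 1% acetic acid 30 min, dye dissolved in 10 mM Tris pH 10.5, A500. Growth relative to day-zero and untreated; GIC50 from sigmoidal dose–response fit; mean of two independent experiments.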

In another assay the target is Adenosine kinase (Homo sapiens, UniProt P55263). In words: Inhibition of human ADK using [3H]-adenosine by scintillation counting.
Sequence of Adenosine kinase (P55263 whole entry): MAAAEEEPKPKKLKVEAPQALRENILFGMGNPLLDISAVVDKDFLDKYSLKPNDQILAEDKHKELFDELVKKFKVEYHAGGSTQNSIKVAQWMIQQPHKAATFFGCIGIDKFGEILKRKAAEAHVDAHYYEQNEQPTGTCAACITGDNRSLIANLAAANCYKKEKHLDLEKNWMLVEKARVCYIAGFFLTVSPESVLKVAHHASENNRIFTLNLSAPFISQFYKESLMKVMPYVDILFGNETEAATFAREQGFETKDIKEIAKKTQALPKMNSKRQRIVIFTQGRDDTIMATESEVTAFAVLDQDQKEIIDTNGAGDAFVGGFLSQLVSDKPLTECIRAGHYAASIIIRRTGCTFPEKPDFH
Assay [1] in a line: Cytotoxicity against human HeLaS3 cells after 3 days by XTT assay. The class given is functional, cell-based. To be noted: HeLa S3, 72 h. An outline of the steps:
(§2)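 Suspension-grown cell lines, 3-day compound incubation; viability read by XTT metabolic assay; IC50 averaged from four independent experiments.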

For the next assay, the system named is CCRF-CEM. In words: Cytotoxicity against human CCRF-CEM cells after 3 days by XTT assay. It counts as functional, cell-based. The settings on record: 72 h. The method in brief:
as §2

The subject of a further assay is HCT-116. In words: Cytostatic activity against human HCT116 cells after 5 days by SRB assay. It counts as functional. To be noted: HCT-116, 120 h. An outline of the steps:
as §1

Another assay concerns NCI-H23. In words: Cytostatic activity against human NCI-H23 cells after 5 days by SRB assay. The class given is functional. To be noted: NCI-H23, 120 h. The method in brief: as §1
Assay [2] is described as follows: Cytostatic activity against human Hs578 cells after 5 days by SRB assay. It counts as functional. To be noted: Hs578, 120 h. The method in brief:
as §1

Another assay relates to HL-60. In words: Cytotoxicity against human HL60 cells after 3 days by XTT assay. The class given is functional, cell-based. The settings on record: HL-60, 72 h. The method in brief: as §2
For a further assay, the system named is MT4. In words: Cytostatic activity against human MT4 cells after 5 days by SRB assay. The class given is functional. To be noted: MT4, 120 h.
For a further assay, the system named is A549. In words: Cytostatic activity against human A549 cells after 5 days by SRB assay. It counts as functional. To be noted: A549, 120 h. The method in brief:
as §1

For the next assay, the system named is DU-145. In words: Cytostatic activity against human DU145 cells after 5 days by SRB assay. To be noted: DU-145, 120 h. The class given is functional. The method in brief: as §1
For a further assay, the system named is HCT-15. In words: Cytostatic activity against human HCT15 cells after 5 days by SRB assay. To be noted: HCT-15, 120 h. It counts as functional. An outline of the steps: as §1
The nature of assay [3]: Cytotoxicity against human CEM-DNR-bulk cells after 3 days by MTT assay. The class given is functional, cell-based. To be noted: 72 h.
For another assay, the system named is HPAC. In words: Cytotoxicity against human HPAC cells after 3 days by MTT assay. The class given is functional, cell-based. The settings on record: 72 h.
A further assay deals with HT-29. In words: Cytotoxicity against human HT-29 cells after 3 days by MTT assay. It counts as functional, cell-based. The settings on record: HT-29, 72 h.
The test system of the next assay is BV-173. In words: Cytotoxicity against human BV173 cells after 3 days by MTT assay. The class given is functional, cell-based. To be noted: BV-173, 72 h.
A short description of assay [4]: Cytotoxicity against human MES-SA cells after 3 days by MTT assay. The class given is functional, cell-based. The settings on record: 72 h.
The next assay relates to LNCaP. In words: Cytotoxicity against human LNCAP cells after 3 days by MTT assay. The class given is functional, cell-based. The settings on record: 72 h.
The test system of another assay is C6. In words: Cytotoxicity against rat C6 cells after 3 days by MTT assay. It counts as functional, cell-based. To be noted: C6, 72 h.
Another assay deals with CT26. In words: Cytotoxicity against mouse CT26 cells after 3 days by MTT assay. It counts as functional, cell-based. To be noted: CT26, 72 h.
A further assay has as its system MCF7. In words: Cytotoxicity against human MCF7 cells after 3 days by MTT assay. To be noted: MCF7, 72 h. The class given is functional, cell-based.
Assay [5] deals with K562. In words: Cytotoxicity against human paclitaxel resistant K562 cells after 3 days by MTT assay. The class given is functional, cell-based. The settings on record: K562, 72 h.
Assay [6] can be described thus: Cytotoxicity against human NCI-H146 cells after 3 days by MTT assay. The settings on record: NCI-H146, 72 h. The class given is functional, cell-based.
Another assay deals with SK-MEL-2. In words: Cytotoxicity against human SK-MEL-2 cells after 3 days by MTT assay. The class given is functional, cell-based. To be noted: SK-MEL-2, 72 h.
A short description of assay [7]: Cytotoxicity against mouse P388D1 cells after 3 days by MTT assay. It counts as functional, cell-based. The settings on record: P388D1, 72 h.
The next assay concerns SK-N-AS. In words: Cytotoxicity against human SK-N-AS cells after 3 days by MTT assay. To be noted: 72 h. It counts as functional, cell-based.
The subject of another assay is EL4. In words: Cytotoxicity against mouse EL4 cells after 3 days by MTT assay. It counts as functional, cell-based. To be noted: EL4, 72 h.
A further assay deals with L1210. In words: Cytotoxicity against mouse L1210 cells after 3 days by MTT assay. It counts as functional, cell-based. To be noted: L1210, 72 h.
In assay [8] the test system is K562. In words: Cytotoxicity against human K562 cells after 3 days by MTT assay. The settings on record: K562, 72 h. The class given is functional, cell-based.
In a further assay the test system is MDA-MB-231. In words: Cytotoxicity against human MDA-MB-231 cells after 3 days by MTT assay. The settings on record: MDA-MB-231, 72 h. It counts as functional, cell-based.
The next assay concerns BJ. In words: Cytotoxicity against human BJ cells after 3 days by MTT assay. The settings on record: 72 h. It counts as cell-based.
Assay [9] concerns BT-549. In words: Cytotoxicity against human BT549 cells after 3 days by MTT assay. It counts as functional, cell-based. The settings on record: BT-549, 72 h.
In the next assay the test system is SK-OV-3. In words: Cytotoxicity against human SKOV3 cells after 3 days by MTT assay. The class given is functional, cell-based. The settings on record: SK-OV-3, 72 h.
The next assay has as its system HeLa. In words: Cytotoxicity against human HeLa cells after 3 days by MTT assay. The settings on record: 72 h. It counts as functional, cell-based.
Assay [10] is described as follows: Cytotoxicity against human U87MG cells after 3 days by MTT assay. It counts as functional, cell-based, U-87MG ATCC. To be noted: U-87 MG, 72 h.
The test system of assay [11] is BT-549. In words: Cytostatic activity against human BT549 cells after 5 days by SRB assay. The class given is functional. The settings on record: BT-549, 120 h. The method in brief: as §1

Regarding `Nc1ncnc2c1c(-c1c[nH]cn1)cn2[C@@H]1O[C@H](CO)[C@@H](O)[C@H]1O`, the GI50 with PC-3 amounted to 0.002 µM; with HCT-116, 0.003 µM; with NCI-H23 it was 0.002 µM; in [2] it was 0.002 µM; in the assay on MT4, 0.028 µM. Besides, the IC50 against Adenosine kinase is over 10 µM; in assay [1] it was 0.07 µM; in the assay on CCRF-CEM, 0.07 µM; with HL-60, 0.13 µM.

For `Nc1ncnc2c1ccn2[C@@H]1O[C@H](CO)[C@@H](O)[C@H]1O` [TUBERCIDIN], the concentration for 50% growth inhibition (GI50) in the assay on PC-3 was found to be 0.048 µM; with A549, 0.001 µM; in the assay on DU-145, 0.018 µM; with HCT-116 it was 0.001 µM; in the assay with NCI-H23, 0.011 µM; in assay [2], 0.098 µM. In addition, the results for the GI50 in the assay on HCT-15 and with MT4 were 0.011 µM and 0.021 µM, respectively.

On to `Nc1ccn([C@@H]2O[C@H](CO)[C@@H](O)C2(F)F)c(=O)n1` [GEMCITABINE], for which the IC50 in assay [3] turned out to be 0.022 µM; in the assay with HPAC it was 0.073 µM; with HT-29, 1.53 µM; with BV-173, 0.001 µM; in assay [4] it was 0.005 µM; in the assay with LNCaP, 0.512 µM. For the same molecule, the IC50 in the assay with C6 is 0.504 µM; with CT26, 0.006 µM; with MCF7, 0.149 µM; in the assay on K562 [5], 0.006 µM; in assay [6] it was 2.78 µM; in the assay with SK-MEL-2, 7.11 µM. Moreover, the half-maximal inhibitory concentration (IC50) came to 0.019 µM in [7]; 1.1 µM with SK-N-AS; 0.007 µM in the assay on EL4; 0.007 µM in the assay on L1210; 0.718 µM with K562 [8]; 0.245 µM in the assay on MDA-MB-231. The IC50 with BJ was 9.88 µM; with BT-549 [9] it was 0.008 µM; in the assay with SK-OV-3, over 10 µM; in the assay on HeLa it was 4.12 µM; in assay [10] it was 1.49 µM.

For `Nc1ncnc2c1c(-c1c[nH]nn1)cn2[C@@H]1O[C@H](CO)[C@@H](O)[C@H]1O`, the GI50 with PC-3 amounted to 0.005 µM; in the assay on HCT-116, 0.004 µM; with NCI-H23, 0.004 µM; in assay [2], 0.003 µM; with MT4 it was 0.018 µM. Moreover, the IC50 in assay [1] came to 0.09 µM; in the assay on CCRF-CEM, 0.06 µM; with HL-60 it was 0.31 µM.

Regarding `Nc1ncnc2c1c(-c1ccc[nH]1)cn2[C@@H]1O[C@H](CO)[C@@H](O)[C@H]1O`, the GI50 in the assay with PC-3 came to 0.0878 µM; in the assay with A549, 0.16 µM; with HCT-116 it was 0.0652 µM; in the assay on NCI-H23, 0.333 µM; in the assay with BT-549 [11] it was 0.129 µM; in assay [2] it was 0.113 µM. In addition, the half-inhibitory concentration (IC50) in [1] is 1.04 µM; in the assay on CCRF-CEM it was 0.16 µM; in the assay on HL-60 it was 2.04 µM.

`Nc1ncnc2c1c(-c1ccc3ccccc3c1)cn2[C@@H]1O[C@H](CO)[C@@H](O)[C@H]1O`: the IC50 against Adenosine kinase is over 5 µM; in [1], over 10 µM; in the assay on CCRF-CEM it was over 10 µM; in the assay on HL-60, over 10 µM. Also, the concentration for 50% growth inhibition (GI50) with DU-145 turned out to be 1.05 µM; in the assay on HCT-116, 5.67 µM; in the assay with NCI-H23, 5.35 µM; in [2], 2.16 µM.

Regarding `Nc1ncnc2c1c(-c1cc[nH]n1)cn2[C@@H]1O[C@H](CO)[C@@H](O)[C@H]1O`, the concentration for 50% growth inhibition (GI50) in the assay on PC-3 came out at 0.015 µM; in the assay with HCT-116, 0.018 µM; in the assay on NCI-H23, 0.035 µM; in [2], 0.008 µM; in the assay with MT4, 0.018 µM. The IC50 is over 10 µM against Adenosine kinase, 0.69 µM in assay [1], 0.13 µM in the assay on CCRF-CEM and over 20 µM with HL-60.

As to `CSc1ccc(-c2cn([C@@H]3O[C@H](CO)[C@@H](O)[C@H]3O)c3ncnc(N)c23)cc1`, the IC50 (at Adenosine kinase; in assay [1]; with CCRF-CEM; in the assay on HL-60) was over 10 µM in each case. The GI50 with DU-145 stood at 1.87 µM; in the assay on HCT-116, 1.29 µM; with NCI-H23 it was 0.39 µM; in assay [2], 1.97 µM; with MT4, 4.4 µM.
